Source: ChEMBL document CHEMBL3286113, “New potent antibacterial oxazolidinone (MRX-I) with an improved class safety profile” (J Med Chem, 2014)
Converted amounts (≈) assume the structure as drawn.

Key:
[1] = Tmax in human at 600 mg, po administered as single dose with meal measured on day 1; assay type: ADME, organism-based; settings: in vivo
Outline: (§1)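 Randomized, double-blind, placebo-controlled multiple-dose study in 32 healthy subjects, half male and half female. Dosing was 600 or 800 mg orally with a meal, 28 doses over 15 days. A single dose was given on days 1 and 15 for full PK, with Q12h (BID) dosing on days 2−14.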

[2] = Half life in po dosed rat; assay type: ADME, organism-based; settings: in vivo
[3] = Tmax in male rat at 15 mg/kg, po; assay type: ADME, organism-based; set-up: dose 15 mg/kg, route oral; settings: in vivo
Outline: (§2)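 Male and female rats received single oral doses of 5, 15 or 45 mg/kg, with 5 mg/kg iv as a reference arm. Tmax was read from the plasma concentration–time profile for each gender.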

Enterococcus faecalis [4] = experiment: Bacteriostatic activity against vancomycin-sensitive Enterococcus faecalis; assay type: functional
Homo sapiens = experiment: Toxicity in fasted human at 50 to 1800 mg, po; assay type: organism-based; settings: in vivo
Outline: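 Randomized, double-blind, placebo-controlled single ascending dose study in healthy Chinese subjects under fasting conditions. Eight groups received single oral doses of 50, 100, 200, 400, 800, 1200, 1600 or 1800 mg, with tolerability assessed.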

Staphylococcus aureus [5] = experiment: Antibacterial activity against methicillin-sensitive Staphylococcus aureus; assay type: functional
[6] = AUC (0 to 24 hrs) in female rat at 200 mg/kg/day, po bid administered for 4 weeks; assay type: ADME, organism-based; set-up: dose 200 mg/kg/day, time < 24 hr, route oral; settings: plasma
Outline: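 Repeat-dose toxicity study in rats (10/gender/group) dosed orally twice daily for 4 weeks, then a 4-week recovery period; the top dose was raised from 200 to 300 mg/kg/day on day 15. Blood was taken on days 1, 14 and 28 for toxicokinetics, and AUC0−24 was reported for females.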

[7] = Half life in male rat at 15 mg/kg, po; assay type: ADME, organism-based; set-up: dose 15 mg/kg, route oral; settings: in vivo
Enterococcus faecalis [8] = experiment: Antibacterial activity against vancomycin-resistant Enterococcus faecalis isolate EFL 4041; assay type: functional
Staphylococcus aureus [9] = experiment: Antibacterial activity against methicillin-sensitive Staphylococcus aureus ATCC 29213 in po dosed mouse thigh infection model; assay type: functional, organism-based; settings: Thigh muscle
Outline: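 Mouse thigh infection with S. aureus ATCC29213 (MSSA), 10 animals per dosing group. Oral doses were 5, 10, 20, 40 and 80 mg/kg. The read-out was log CFU per thigh after treatment, and the reduction (ΔLogCFU/thigh) was reported.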

[10] = Tmax in male rat at 5 mg/kg, po; assay type: ADME, organism-based; set-up: dose 5 mg/kg, route oral; settings: in vivo; outline: as §2
Rattus norvegicus [11] = experiment: Toxicity in female rat assessed as effect on hematocrit level at 200 to 300 mg/kg/day, po bid administered for 4 weeks (reference value: 39.08%); assay type: organism-based; set-up: route oral; settings: in vivo, 672 h
[12] = Cmax in female rat at 45 mg/kg, po; assay type: ADME, organism-based; set-up: dose 45 mg/kg, route oral; settings: in vivo
Streptococcus pneumoniae [13] = experiment: Antibacterial activity against penicillin intermediate-sensitive Streptococcus pneumoniae ATCC 49619 clinical isolate; assay type: functional
Rattus norvegicus [14] = experiment: Dose normalized AUC (0 to t) in po dosed rat; assay type: ADME, organism-based; settings: in vivo
[15] = Half life in male rat at 45 mg/kg, po; assay type: ADME, organism-based; set-up: dose 45 mg/kg, route oral; settings: in vivo
Rattus norvegicus [16] = experiment: Dose normalized Cmax in po dosed rat; assay type: ADME, organism-based; settings: in vivo
[17] = Tmax in human at 800 mg, po administered as single dose with meal measured on day 15; assay type: ADME, organism-based; settings: in vivo; outline: as §1
[18] = test system: Streptococcus dysgalactiae subsp. equisimilis; experiment: Antibacterial activity against Streptococcus equisimilis; assay type: functional
Streptococcus pneumoniae [19] = experiment: Antibacterial activity against penicillin intermediate-sensitive Streptococcus pneumoniae ATCC 49619 clinical isolate in po dosed mouse systemic infection model; assay type: functional; settings: ATCC 49619, po
Staphylococcus aureus [20] = experiment: Antibacterial activity against Staphylococcus aureus measured after 10 serial passages; assay type: functional
Staphylococcus aureus [21] = experiment: Antibacterial activity against Staphylococcus aureus measured after 4 serial passages; assay type: functional
[22] = AUC (0 to t) in female rat at 45 mg/kg, po; assay type: ADME, organism-based; set-up: dose 45 mg/kg, route oral; settings: plasma
Outline: (§3)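 Rat PK by gender, with single oral doses of 5, 15 and 45 mg/kg and an iv dose of 5 mg/kg. Tmax, Cmax, T1/2 and AUC0−t were reported per gender.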

Staphylococcus aureus [23] = experiment: Antibacterial activity against methicillin-resistant Staphylococcus aureus isolate 0612 in po dosed mouse systemic infection model; assay type: functional; settings: isolate 0612, po
Cytochrome P450 2C19 = Cytochrome P450 2C19 (Homo sapiens, UniProt P33261); experiment: Inhibition of CYP2C19 (unknown origin) at 1 to 200 uM; assay type: ADME
Sequence of Cytochrome P450 2C19 (P33261 whole entry): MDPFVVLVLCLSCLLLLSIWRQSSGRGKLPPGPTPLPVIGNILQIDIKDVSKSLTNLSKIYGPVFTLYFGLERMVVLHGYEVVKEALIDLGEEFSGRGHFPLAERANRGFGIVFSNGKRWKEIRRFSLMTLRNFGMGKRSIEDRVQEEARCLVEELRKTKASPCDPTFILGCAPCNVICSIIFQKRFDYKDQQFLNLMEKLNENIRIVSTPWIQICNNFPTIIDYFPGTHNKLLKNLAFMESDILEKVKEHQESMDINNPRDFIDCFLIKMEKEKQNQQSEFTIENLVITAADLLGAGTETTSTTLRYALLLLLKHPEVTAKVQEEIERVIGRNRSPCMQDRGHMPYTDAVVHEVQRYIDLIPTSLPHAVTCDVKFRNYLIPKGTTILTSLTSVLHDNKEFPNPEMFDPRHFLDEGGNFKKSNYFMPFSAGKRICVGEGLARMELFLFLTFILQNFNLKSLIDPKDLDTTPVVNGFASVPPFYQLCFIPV

[24] = AUC (0 to t) in male rat at 5 mg/kg, po; assay type: ADME, organism-based; set-up: dose 5 mg/kg, route oral; settings: plasma; outline: as §3

O=C1C=CN(c2c(F)cc(N3C[C@H](CNc4ccon4)OC3=O)c(F)c2F)CC1 [CONTEZOLID]
Tmax [1]: 0.65 h | half-life [2]: 1.5 h | Tmax [3]: 1 h | MIC50 (Enterococcus faecalis [4]): 1 µg/mL (≈ 2.45 µM) | MIC90 (Enterococcus faecalis [4]): 1 µg/mL (≈ 2.45 µM) | Activity (Homo sapiens): Non-toxic | MIC (Staphylococcus aureus [5]): 0.5 µg/mL (≈ 1.22 µM) | MIC50 (Staphylococcus aureus [5]): 0.5 µg/mL (≈ 1.22 µM) | MIC90 (Staphylococcus aureus [5]): 0.5 µg/mL (≈ 1.22 µM) | AUC at 24 h [6]: 626 µg·h/mL | half-life [7]: 1.18 h | MIC (Enterococcus faecalis [8]): 1 µg/mL (≈ 2.45 µM) | Activity (Staphylococcus aureus [9]): Dose-dependent effect | Tmax [10]: 0.5 h | Activity (Rattus norvegicus [11]): 30.6% | Cmax [12]: 50000 ng/mL | MIC (Streptococcus pneumoniae [13]): 1 µg/mL (≈ 2.45 µM) | AUCt/dose (Rattus norvegicus [14]): 3703 ng·h/mL/mg/kg | half-life [15]: 1.07 h | Cmax/dose (Rattus norvegicus [16]): 1065 ng/mL/(mg/kg) | Tmax [17]: 0.57 h | MIC [18]: 1 µg/mL (≈ 2.45 µM) | MIC50 [18]: 1 µg/mL (≈ 2.45 µM) | MIC90 [18]: 1 µg/mL (≈ 2.45 µM) | ED50 (Streptococcus pneumoniae [19]): 8.1 mg/kg | MIC (Staphylococcus aureus [20]): 4 µg/mL (≈ 9.8 µM) | MIC (Staphylococcus aureus [21]): 2 µg/mL (≈ 4.9 µM) | AUC(0-t) [22]: 230 µg·h/mL | ED50 (Staphylococcus aureus [23]): 7.2 mg/kg | inhibition (INH) (Cytochrome P450 2C19): Not Active | AUC(0-t) [24]: 10.2 µg·h/mL
